How the values were obtained:
Format in all cases: functional
[1] = test system: Plasmodium berghei; assay: Antiparasitic activity as survival days against chloroquine-sensitive Plasmodium berghei ANKA infected NIH mice (Mus musculus) at 20 mg/kg intraperitoneal dose
How it was run: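 NIH mice (18–22 g) infected ip with 1 × 10⁷ P. berghei parasites; dosing started 2 h post-infection. Compound dissolved in DMSO (0.1 M stock), diluted in 2% Saline–Tween 20, given ip at 20 mg/kg once daily for 4 days. Chloroquine 25 mg/kg as positive control; saline-treated mice as untreated controls. Survival time after infection recorded versus control mice.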

[2] = test system: Plasmodium berghei; assay: Antiparasitic activity as reduced parasitaemia against chloroquine-sensitive Plasmodium berghei ANKA infected NIH mice (Mus musculus) at 20 mg/kg intraperitoneal dose at day 4; design: scale not given: the % may be the effect or the level left
How it was run: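 Four-day suppressive test in NIH mice (18–22 g) infected ip with 1 × 10⁷ P. berghei. Dosing began 2 h post-infection: 20 mg/kg ip once daily for 4 days, from a 0.1 M DMSO stock diluted in 2% saline–Tween 20. Chloroquine at 25 mg/kg was the positive control. Day-4 parasitemia was read from Giemsa smears as a percentage versus saline-treated controls.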

[3] = biological target: T1, Histidine-rich protein PFHRP-II (Plasmodium falciparum) (UniProt P05227); assay: Inhibition of beta-hematin formation using synthetic hemin chloride; design: concentration or dose not given beside the values; conditions: concentration not given here
T1 sequence (whole entry): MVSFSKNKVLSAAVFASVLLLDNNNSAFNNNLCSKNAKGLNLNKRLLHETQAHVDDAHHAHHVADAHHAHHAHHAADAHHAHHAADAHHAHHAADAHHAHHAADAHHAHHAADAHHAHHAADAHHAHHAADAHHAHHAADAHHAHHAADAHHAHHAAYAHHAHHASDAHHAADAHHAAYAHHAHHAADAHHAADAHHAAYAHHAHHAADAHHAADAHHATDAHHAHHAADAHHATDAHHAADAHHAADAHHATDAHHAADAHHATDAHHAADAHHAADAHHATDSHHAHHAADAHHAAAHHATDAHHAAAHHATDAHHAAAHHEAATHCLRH
How it was run: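 Hemin chloride (4 mM in DMSO) was mixed in triplicate with compound in DMSO (50–5 mM as added); water or DMSO served as controls. Acetate buffer (0.2 M, pH 4.4) was added, then incubated at 37 °C for 48 h and centrifuged. The pellet was washed with DMSO, dissolved in 0.2 N NaOH and diluted 1:2 in 0.1 N NaOH. A405 was read and expressed as % inhibition of β-hematin formation.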

[4] = test system: Plasmodium berghei; assay: Antiparasitic activity against Plasmodium berghei ANKA infected BALB/c mice (Mus musculus) after 18 hrs as reduced hemoglobin proteolysis
How it was run: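 Parasite extract: blood from P. berghei ANKA-infected mice (30–70% parasitemia); erythrocytes washed and lysed, then freed parasites freeze–thawed three times. Native mouse hemoglobin was incubated with extract, GSH and 0.2 M acetate buffer pH 5.4, with compound in DMSO, at 37 °C for 18 h. Leupeptin, pepstatin and chloroquine were references. Digestion was judged visually from the 14.4 kDa globin band on SDS–PAGE.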

| SMILES | Survival [1] [days] | Activity [2] [%] | inhibition [3] [%] | inhibition (INH) [4] [%] |
| --- | --- | --- | --- | --- |
| CCOC(=O)c1sc2c(c1N)S(=O)(=O)c1ccc(Cl)cc1N2c1ccccc1C | 15.5 | 8.7 | < 5 | 74.36 |
| CCOC(=O)c1sc2c(c1N)S(=O)(=O)c1cc(Cl)ccc1N2c1ccc(Cl)cc1 | – | – | < 5 | 0 |
| CCOC(=O)c1sc2c(c1N)S(=O)(=O)c1ccc(Cl)cc1N2c1ccccc1 | 13 | 9.75 | < 5 | 78.17 |
| CCOC(=O)c1sc2c(c1N)S(=O)(=O)c1cc(Cl)ccc1N2c1cc(C)ccc1C | – | – | < 5 | 0 |
| CCOC(=O)c1sc2c(c1N)S(=O)(=O)c1ccc(Cl)cc1N2c1ccc(C)cc1 | 10.8 | 15.7 | < 5 | 64.98 |
| CCOC(=O)c1sc2c(c1N)S(=O)(=O)c1ccc(Cl)cc1N2c1ccc(Cl)c(Cl)c1 | – | – | < 5 | <5 |
| CC(C)CC(=O)N[C@H](C(=O)N[C@H](C(=O)N[C@@H](CC(C)C)[C@@H](O)CC(=O)N[C@@H](C)C(=O)N[C@@H](CC(C)C)[C@@H](O)CC(=O)O)C(C)C)C(C)C [PEPSTATIN] | – | – | – | 92.94 |
| CCOC(=O)c1sc2c(c1N)S(=O)(=O)c1ccc(Cl)cc1N2c1ccc(Cl)cc1 | – | – | < 5 | 0 |
| CCOC(=O)c1sc2c(c1N)S(=O)(=O)c1cc(Cl)ccc1N2c1ccccc1 | – | – | < 5 | 0 |
| CCOC(=O)c1sc2c(c1N)S(=O)(=O)c1cc(Cl)ccc1N2c1ccccc1C | – | – | < 5 | 0 |
| CCOC(=O)c1sc2c(c1N)S(=O)(=O)c1ccc(Cl)cc1N2c1ccc(OC)cc1 | 11.6 | 11.21 | < 5 | 37.01 |
| CCOC(=O)c1sc2c(c1N)S(=O)(=O)c1cc(Cl)ccc1N2c1ccc(Cl)c(Cl)c1 | – | – | < 5 | 0 |
| CCOC(=O)c1sc2c(c1N)S(=O)(=O)c1cc(Cl)ccc1N2c1cccc(Cl)c1 | – | – | < 5 | 0 |
| CCOC(=O)c1sc2c(c1N)S(=O)(=O)c1ccc(Cl)cc1N2c1cccc(Cl)c1 | – | – | < 5 | 0 |
| CCOC(=O)c1sc2c(c1N)S(=O)(=O)c1ccc(Cl)cc1N2c1cccc(OC)c1 | 12.16 | 11.6 | < 5 | 55.96 |
| CCOC(=O)c1sc2c(c1N)S(=O)(=O)c1cc(Cl)ccc1N2c1cccc(OC)c1 | – | – | < 5 | 0 |
| CCN(CC)CCCC(C)Nc1ccnc2cc(Cl)ccc12 (stereo not drawn) [CHLOROQUINE] | 30 | 1.31 | – | 24.12 |
| CC(=O)N[C@@H](CC(C)C)C(=O)N[C@@H](CC(C)C)C(=O)N[C@H](C=O)CCCNC(=N)N [LEUPEPTIN] | – | – | – | 89.06 |
| CCOC(=O)c1sc2c(c1N)S(=O)(=O)c1cc(Cl)ccc1N2c1ccc(OC)cc1 | – | – | < 5 | 0 |
| CCOC(=O)c1sc2c(c1N)S(=O)(=O)c1ccc(Cl)cc1N2c1cc(C)ccc1C | 11.42 | 9.4 | < 5 | 76.81 |
| CCOC(=O)c1sc2c(c1N)S(=O)(=O)c1cc(Cl)ccc1N2c1ccc(C)cc1 | – | – | < 5 | 0 |
